Test results taken from ChEMBL document CHEMBL1126582, “Symmetry-based inhibitors of HIV protease. Structure-activity studies of acylated 2,4-diamino-1,5-diphenyl-3-hydroxypentane and 2,5-diamino-1,6-diphenylhexane-3,4-diol” (J Med Chem, 1993).
≈ marks a conversion by molar mass, not a printed value.

Legend:
[1] = Estimated solubility (buffer pH 7.4); assay type: ADME; conditions: read-out: S
Outline: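 Solubility was estimated in pH 7.4 phosphate buffer.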

[2] = system: Human immunodeficiency virus 1; assay: In vitro for inhibition of cytopathic effect of HIV-1 3B in MT-4 lymphocytes.; assay type: functional, organism-based
Outline: (§1)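 MT-4 lymphocytes were infected with HIV-1 3B at an MOI of either 0.001 or 0.032 tissue culture infective dose per cell. EC50 is the concentration preventing 50% of viral cytopathic effect, from a single triplicate assay. No effect means no activity up to 100 μM or up to the cytotoxic concentration.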

[3] = target: Human immunodeficiency virus type 1 protease (Human immunodeficiency virus 1, UniProt Q72874); assay: Inhibition of purified recombinant HIV-1 protease in a fluorogenic assay
Outline: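 Purified recombinant HIV-1 protease, with cleavage of the fluorogenic substrate DABCYL-[…]-Pro-Ile-Val-Gln-EDANS as read-out. Value is the inhibitor concentration giving 50% inhibition of protease activity.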

MT4 [4] = assay: In vitro for cytotoxicity in MT-4 lymphocytes in the absence of HIV infection.; assay type: functional; conditions: Homo sapiens
Outline: (§2)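 Uninfected MT-4 lymphocytes were cultured with compound. CC50 is the concentration at which 50% of cells remain viable.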

[5] = t1/2 in rats after IV dose (5 mg/kg); assay type: ADME, organism-based; conditions: rat, in vivo
Outline: (§3)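 Rats in groups of eight: four dosed 5 mg/kg intravenously, four 10 mg/kg orally. Dosing solutions were 5 mg/mL in 20% ethanol/5% glucose in water with 2 molar equiv HCl (1 equiv HCl or 2 equiv methanesulfonic acid for some). Terminal t1/2 from the IV arm (n = 4). Cmax was the peak plasma level after oral dosing (n = 4). Bioavailability was AUCoral/2 × AUCiv over 0-6 h.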

[6] = Cmax in plasma after oral dose (10 mg/kg); assay type: ADME, organism-based; parameters: dose 10 mg/kg, route oral; outline: as §3
[7] = % bioavailability in rat after oral dose (10 mg/kg) 0 - 6 h.; assay type: ADME, organism-based; conditions: in vivo; outline: as §3
[8] = system: Human immunodeficiency virus 1; assay: Compound was tested in vitro for inhibition of cytopathic effect of HIV-1 3B in MT-4 lymphocytes; assay type: functional, organism-based; outline: as §1
[9] = In vitro for cytotoxicity in MT-4 lymphocytes in the absence of HIV infection; assay type: cell-based, MT4; conditions: human; outline: as §2
MT4 [10] = assay: Compound was tested in vitro for inhibition of cytopathic effect of HIV-1 3B in MT-4 lymphocytes; No effect; assay type: functional, cell-based, Homo sapiens; outline: as §1
[11] = Cmax in rat plasma after oral dose (10 mg/kg); assay type: ADME, organism-based; parameters: dose 10 mg/kg, route oral; outline: as §3

## CC(C)[C@H](NC(=O)OCc1ccccn1)C(=O)N[C@@H](Cc1ccccc1)C(O)[C@H](Cc1ccccc1)NC(=O)[C@H](NC(=O)OCc1ccccn1)C(C)C (stereo partly specified)
[1]
  solubility: 51 µg/mL (≈ 69 µM)
[2]
  EC50: 4.5 µM
[3]
  IC50: 0.0048 µM
MT4 [4]
  CC50: 57 µM
[5]
  half-life: 1.9 h
[6]
  Cmax: 1600 nM
[7]
  bioavailability: 19%

## CC(C)[C@H](NC(=O)OCc1cccnc1)C(=O)N[C@@H](Cc1ccccc1)C(O)[C@H](Cc1ccccc1)NC(=O)[C@H](NC(=O)OCc1cccnc1)C(C)C (stereo partly specified)
[1]
  solubility: 18 µg/mL (≈ 24.4 µM)
[2]
  EC50: 6.3 µM
[3]
  IC50: 0.0068 µM
MT4 [4]
  CC50: 62 µM
[5]
  half-life: 0.31 h
[6]
  Cmax: 220 nM
[7]
  bioavailability: 2.1%

## CC(C)[C@H](NC(=O)OCc1ccncc1)C(=O)N[C@@H](Cc1ccccc1)[C@@H](O)[C@H](Cc1ccccc1)NC(=O)[C@H](NC(=O)OCc1ccccc1)C(C)C
[1]
  solubility: 0.8 µg/mL (≈ 1.08 µM)
[8]
  EC50: 10 µM
[3]
  IC50: 0.007 µM
[9]
  CC50: > 100 µM

## CC(C)[C@H](NC(=O)OCCN1CCCC1)C(=O)N[C@@H](Cc1ccccc1)[C@@H](O)[C@H](Cc1ccccc1)NC(=O)[C@H](NC(=O)OCc1ccccc1)C(C)C
[1]
  solubility: 19 µg/mL (≈ 25.5 µM)
[3]
  IC50: 0.014 µM
MT4 [10]
  EC50: Not Active
[9]
  CC50: 21 µM

## CC(C)[C@H](NS(=O)(=O)CCc1ccncc1)C(=O)N[C@@H](Cc1ccccc1)[C@@H](O)[C@@H](O)[C@H](Cc1ccccc1)NC(=O)[C@H](NS(=O)(=O)CCc1ccncc1)C(C)C
[1]
  solubility: 5.6 µg/mL (≈ 6.69 µM)
[8]
  EC50: 17 µM
[3]
  IC50: 0.0057 µM
[9]
  CC50: > 100 µM

## CC(C)[C@H](NC(=O)OCC1CCCN(C)C1)C(=O)N[C@@H](Cc1ccccc1)[C@@H](O)[C@H](Cc1ccccc1)NC(=O)[C@H](NC(=O)OCc1ccccc1)C(C)C (stereo partly specified)
[1]
  solubility: 31 µg/mL (≈ 40.9 µM)
[3]
  IC50: 0.013 µM
MT4 [10]
  EC50: Not Active
[9]
  CC50: 17 µM

## CC(C)[C@H](NC(=O)OCc1ccncc1)C(=O)N[C@@H](Cc1ccccc1)C(O)[C@H](Cc1ccccc1)NC(=O)[C@H](NC(=O)OCc1ccncc1)C(C)C (stereo partly specified)
[1]
  solubility: 7.8 µg/mL (≈ 10.6 µM)
[8]
  EC50: 10 µM
[3]
  IC50: 0.026 µM
[9]
  CC50: > 100 µM
[11]
  Cmax: 200 nM
[5]
  half-life: 0.57 h
[7]
  bioavailability: 0.9%

## CC(C)[C@H](NC(=O)N(C)Cc1ccccn1)C(=O)N[C@@H](Cc1ccccc1)C(O)[C@H](Cc1ccccc1)NC(=O)[C@H](NC(=O)N(C)Cc1ccccn1)C(C)C (stereo partly specified)
[1]
  solubility: 167 µg/mL (≈ 218 µM)
[2]
  EC50: 25 µM
[3]
  IC50: 0.043 µM
MT4 [4]
  CC50: > 100 µM
[5]
  half-life: 0.45 h
[6]
  Cmax: 1500 nM
[7]
  bioavailability: 11%

## CC(C)[C@H](NS(=O)(=O)N(C)Cc1ccccn1)C(=O)N[C@@H](Cc1ccccc1)[C@@H](O)[C@@H](O)[C@H](Cc1ccccc1)NC(=O)[C@H](NS(=O)(=O)N(C)Cc1ccccn1)C(C)C
[1]
  solubility: 23 µg/mL (≈ 26.5 µM)
[3]
  IC50: 0.24 µM
MT4 [10]
  EC50: Not Active
[9]
  CC50: 52 µM

## CC(C)[C@H](NC(=O)N(C)Cc1csc(N)n1)C(=O)N[C@@H](Cc1ccccc1)[C@@H](O)[C@H](O)[C@H](Cc1ccccc1)NC(=O)[C@H](NC(=O)N(C)Cc1csc(N)n1)C(C)C
[1]
  solubility: 184 µg/mL (≈ 220 µM)
[8]
  EC50: 2.3 µM
[3]
  IC50: < 0.001 µM
[9]
  CC50: > 100 µM

## CC(C)[C@H](NC(=O)N(C)Cc1cccnc1)C(=O)N[C@@H](Cc1ccccc1)[C@H](O)[C@H](O)[C@H](Cc1ccccc1)NC(=O)[C@H](NC(=O)N(C)Cc1cccnc1)C(C)C
[1]
  solubility: 91 µg/mL (≈ 114 µM)
[2]
  EC50: 1.4 µM
[3]
  IC50: < 0.001 µM
MT4 [4]
  CC50: > 100 µM
[5]
  half-life: 1.3 h
[6]
  Cmax: 520 nM
[7]
  bioavailability: 17%

## CC(C)[C@H](NS(=O)(=O)N(C)Cc1ccccn1)C(=O)N[C@@H](Cc1ccccc1)C(O)[C@H](Cc1ccccc1)NC(=O)[C@H](NS(=O)(=O)N(C)Cc1ccccn1)C(C)C (stereo partly specified)
[1]
  solubility: 11 µg/mL (≈ 13.1 µM)
[3]
  IC50: 1.3 µM
MT4 [10]
  EC50: Not Active
[9]
  CC50: 32 µM
[11]
  Cmax: 2100 nM
[5]
  half-life: 1.4 h
[7]
  bioavailability: 21%

## CC(C)[C@H](NS(=O)(=O)N(C)Cc1ccccn1)C(=O)N[C@@H](Cc1ccccc1)[C@H](O)[C@H](O)[C@H](Cc1ccccc1)NC(=O)[C@H](NS(=O)(=O)N(C)Cc1ccccn1)C(C)C
[1]
  solubility: 40 µg/mL (≈ 46.1 µM)
[2]
  EC50: 43 µM
[3]
  IC50: 0.038 µM
[9]
  CC50: 65 µM
[11]
  Cmax: 1160 nM
[5]
  half-life: 1.5 h
[7]
  bioavailability: 11%

## CC(C)[C@H](NS(=O)(=O)N(C)Cc1ccccn1)C(=O)N[C@@H](Cc1ccccc1)[C@@H](O)[C@H](O)[C@H](Cc1ccccc1)NC(=O)[C@H](NS(=O)(=O)N(C)Cc1ccccn1)C(C)C
[1]
  solubility: 30 µg/mL (≈ 34.6 µM)
[3]
  IC50: 0.071 µM
MT4 [10]
  EC50: Not Active
[9]
  CC50: 56 µM

## CC(C)[C@H](NC(=O)OCCN1CCOCC1)C(=O)N[C@@H](Cc1ccccc1)[C@@H](O)[C@@H](O)[C@H](Cc1ccccc1)NC(=O)[C@H](NC(=O)OCCN1CCOCC1)C(C)C
[1]
  solubility: 132 µg/mL (≈ 162 µM)
[8]
  EC50: 14 µM
[3]
  IC50: 0.02 µM
[9]
  CC50: > 100 µM

## CC(C)[C@H](NC(=O)N1CCN(C)CC1)C(=O)N[C@@H](Cc1ccccc1)[C@@H](O)[C@H](Cc1ccccc1)NC(=O)[C@H](NC(=O)OCc1ccccc1)C(C)C
[1]
  solubility: 141 µg/mL (≈ 193 µM)
[3]
  IC50: 0.028 µM
MT4 [10]
  EC50: Not Active
[9]
  CC50: 55 µM
[11]
  Cmax: 250 nM
[5]
  half-life: 1.1 h
[7]
  bioavailability: 13%

## CC(C)[C@H](NC(=O)C1Cc2ccccc2CN1)C(=O)N[C@@H](Cc1ccccc1)C(O)[C@H](Cc1ccccc1)NC(=O)[C@H](NC(=O)C1Cc2ccccc2CN1)C(C)C (stereo partly specified)
[3]
  IC50: 0.0071 µM
MT4 [10]
  EC50: Not Active
[9]
  CC50: 6.4 µM
